KCNK3 inh = human KCNK3 channel inhibition, primary screen | hit rate 0.84% among 340,000 | B-score at 10 µM | O14649 | CHO-KCNK3 thallium flux, FluxOR fluorescence; hits give low values;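 active = B-score under library mean minus 4 SD, starting fluorescence ratio at most library mean plus 5 SD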;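 note: more negative B-score means stronger inhibition of thallium flux through KCNK3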
Kir21 block = inhibitors of mouse Kir2.1 inward-rectifier potassium channel; P35561; HEK293-Kir2.1, FluxOR thallium flux fluorescence; hits give low values; B-score at 10 µM; hit rate 0.85% among 310,000; AID 1672;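 active = fluorescence ratio B-score at or below minus 3 SD of library scores, with starting-brightness B-score within 2 SD, cut at about -4.2 in these data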;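 note: channel flux triggered by added potassium and thallium sulfate stimulus; B-score of peak minus minimum fluorescence over baseline after thallium stimulus; more negative B-score means stronger Kir2.1 block with less thallium influx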
Target sequence (P35561 whole entry, looked up): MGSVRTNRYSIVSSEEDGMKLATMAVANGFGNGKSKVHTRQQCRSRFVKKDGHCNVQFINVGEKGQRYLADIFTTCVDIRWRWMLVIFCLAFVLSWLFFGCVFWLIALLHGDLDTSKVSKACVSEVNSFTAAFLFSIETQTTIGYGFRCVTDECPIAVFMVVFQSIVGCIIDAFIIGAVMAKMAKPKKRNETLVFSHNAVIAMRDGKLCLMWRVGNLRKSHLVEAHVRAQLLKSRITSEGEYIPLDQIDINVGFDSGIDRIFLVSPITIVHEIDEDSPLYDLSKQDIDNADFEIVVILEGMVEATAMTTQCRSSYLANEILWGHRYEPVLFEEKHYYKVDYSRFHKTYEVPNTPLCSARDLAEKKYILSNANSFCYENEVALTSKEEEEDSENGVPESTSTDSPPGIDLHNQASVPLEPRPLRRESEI
KCNQ1 pot = potentiators or activators of human KCNQ1 potassium channel. CHO-K1 KCNQ1, thallium flux FluxOR fluorescence; hits give high values. B-score at 10 µM. P51787. hit rate 0.35% among 310,000. AID 2648;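 active = fluorescence ratio B-score, a plate-corrected score, at least three library SD, with initial intensity B-score within 5 SD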
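Assay system: stable KCNQ1 CHO-K1 line; medium: assay buffer, equal DMSO in all wells; timing: 90 min dye loading and 20 min compound exposure, both at room temperature; technique: kinetic FluxOR thallium fluorescence, 10-s 1-Hz baseline, 110-s post-stimulus read; read-out basis: B score of baseline-normalized fluorescence ratio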
hERG rescue = compounds protecting human hERG from proarrhythmic drug block. activation (rescue from dofetilide block), less the hit threshold, % at 10 µM. CHO-hERG, FluxOR thallium flux, dofetilide IC70 present. AID 1511. hit rate 0.51% among 310,000;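 active = activation above the mean of controls blocked by dofetilide plus 5 SD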;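 note: thallium influx through hERG after potassium depolarization seen as dye fluorescence rise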
KCNK9 inh = blocks the human KCNK9 two-pore domain potassium channel; HEK293 KCNK9, FluxOR thallium flux fluorescence; hits give low values; B-score at 10 µM; hit rate 1.2% among 310,000; AID 488922;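 active = ratio B-score over 3 SD below the library mean, with starting fluorescence within 5 SD of its mean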;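 note: negative B-score means less thallium flux so channel inhibition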
Target sequence (Q9NPC2 whole entry, looked up, the tested form may be a part): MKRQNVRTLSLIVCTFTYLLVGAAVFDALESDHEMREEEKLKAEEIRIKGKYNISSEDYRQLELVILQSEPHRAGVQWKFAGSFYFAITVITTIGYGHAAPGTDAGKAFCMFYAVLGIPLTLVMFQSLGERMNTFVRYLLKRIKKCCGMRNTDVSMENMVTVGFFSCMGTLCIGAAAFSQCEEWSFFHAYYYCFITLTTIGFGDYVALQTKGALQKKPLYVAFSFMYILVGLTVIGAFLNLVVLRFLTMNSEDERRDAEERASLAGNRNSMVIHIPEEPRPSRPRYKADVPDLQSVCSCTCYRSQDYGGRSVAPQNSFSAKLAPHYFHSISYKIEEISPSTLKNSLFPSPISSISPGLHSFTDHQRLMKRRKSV
KCNQ1 block = inhibitors of human KCNQ1 potassium channel; CHO-K1 KCNQ1, FluxOR thallium flux fluorescence; hits give high values; B-score at 10 µM; hit rate 1.3% among 310,000;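 active = compounds whose thallium flux B-score, printed positive for inhibition, exceeds three library SD while starting fluorescence stays within three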;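 note: channel opened by potassium depolarization with thallium stimulus after 20 min compound exposure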
KCNQ1 inh valid = human KCNQ1 channel inhibition, validation assay | inhibition, % at 10 µM | KCNQ1 cell line, FluxOR thallium flux fluorescence | hit rate 93% among 1,600 | shares compounds with KCNQ1 block | AID 588353;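 active = primary screen active, with duplicate mean exceeding buffer control mean plus 3 SD of buffer wells, cut at about 28% in these data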
CHO Tl flux = counter-screen for KCNQ1 inhibitors: effect in parental CHO cells. shares compounds with KCNQ1 block. parental CHO-K1, FluxOR thallium flux fluorescence ratio; hits give low values; zero means no signal rise above baseline. fluorescence ratio (Tl flux) at 10 µM. hit rate 21% among 1,600;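 active = mean of duplicate thallium-flux fluorescence ratios in parental host cells more than 5 SD below the buffer control mean, cut at about 0.38 in these data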;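 note: ratio is peak minus minimum fluorescence divided by baseline fluorescence; actives read low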
KCNQ1 ephys val = human KCNQ1 inhibition validated by electrophysiology; shares compounds with KCNQ1 block; KCNQ1-CHO cells, automated patch clamp current; calls only at 10 µM; hit rate 20% among 490;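 active = KCNQ1 current drop exceeding 3 SD of negative control wells, seen in both duplicate runs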;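 note: steady state current during a 2 s step from -80 to +40 mV; negative values mean current inhibition and positive values mean potentiation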
KCNQ2 spec = KCNQ1 inhibitor that also blocks rat KCNQ2 channel | shares compounds with KCNQ1 block | KCNQ2 cells, FluxOR thallium flux fluorescence | inhibition, % at 10 µM | hit rate 71% among 1,600 | AID 651746;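 active = mean percent inhibition of the KCNQ2 thallium signal more than 5 SD above the buffer-only control wells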;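 note: KCNQ2 expressed in CHO cells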
KCNQ1 KCNE1 spec = KCNQ1 inhibitor that also blocks human KCNQ1/KCNE1 channel; shares compounds with KCNQ1 block; KCNQ1/KCNE1 cells, FluxOR thallium flux fluorescence; inhibition, % at 10 µM; hit rate 77% among 1,600; AID 652147;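 active = mean percent inhibition of duplicate wells above the buffer-only control mean plus 3 SD of those controls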
KCNK9 inh conf = confirmation of human KCNK9 potassium channel inhibitors | HEK293 KCNK9 cells, FluxOR thallium flux fluorescence | shares compounds with KCNK9 inh | AID 492992 | inhibition, % at 10 µM | hit rate 43% among 4,900;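 active = thallium signal inhibited by more than 5 SD of the compound-free buffer control wells, on both duplicate plates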
Kir2-1 spec = mouse Kir2.1 off-target activity of KCNK9 modulators. inhibition, % at 10 µM. AID 492993. hit rate 4% among 4,900. Kir2.1 cells, FluxOR thallium flux fluorescence. shares compounds with KCNK9 inh;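 active = thallium signal drop more than 5 SD beyond the mean of the no-compound control wells, seen in both duplicate plates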;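 note: signal is fluorescence rise after thallium addition divided by baseline fluorescence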
HEK293 Tl ctr = second counter-screen for KCNK9 modulators: effect in non-induced cells | shares compounds with KCNK9 inh | non-induced KCNK9-HEK293, FluxOR thallium flux | inhibition, % at 10 µM | hit rate 40% among 4,900 | AID 492997;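 active = thallium signal drop beyond 5 SD of the untreated control mean, on both duplicate plates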
KCNK3 inh conf = human KCNK3 channel inhibition, confirmation assay | shares compounds with KCNK3 inh | CHO-KCNK3 thallium flux, FluxOR fluorescence; 0% buffer, 100% carvedilol maximal block | ratio percent of control, % at 10 µM | hit rate 99% among 2,400;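 active = ratio percent of control, averaged over triplicates, above buffer control mean plus 5 SD, cut at about 64% in these data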;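 note: ratio is the fluorescence rise from min to max over baseline after thallium stimulus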
KCNK3 noninduced = activity in cells without induced KCNK3 expression; non-induced KCNK3 parental cells, FluxOR thallium flux; hits give low values; shares compounds with KCNK3 inh; thallium flux ratio (lower = more inhibition) at 10 µM; hit rate 40% among 2,400; AID 651747;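 active = thallium flux ratio, averaged over three wells, more than 5 SD below the buffer control mean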;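 note: host cells are CHO cells without KCNK3 induction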
Numbers stand for hits; . = inactive; / = no result given; + = active, no number. This is a sample that favours compounds with a hit; in the whole collection about 3.7% have one here.

SMILES	KCNK3 inh	Kir21 block	KCNQ1 pot	hERG rescue	KCNK9 inh	KCNQ1 block	KCNQ1 inh valid	CHO Tl flux	KCNQ2 spec	KCNQ1 KCNE1 spec	KCNK3 inh conf	KCNK3 noninduced	others
O=C(Nc1ccc(Br)cc1)Nc1ccccc1Cl	-8.7	.	.	.	-6.7	7	34	.	.	.	86	.
COc1cccc(N2C(=O)Nc3ccc(Br)cc3C2(O)C(=O)NCCCN(C)C)c1 (centres undefined)	.	.	.	.	.	.	/	/	/	/	/	/
Cc1cc(NC(=O)Nc2cccc(Cl)c2)n(-c2ccccn2)n1	-11	.	.	.	-13	14	192	.	125%	+	126	.	KCNQ1 ephys val=.;KCNK9 inh conf=54%;Kir2-1 spec=.;HEK293 Tl ctr=32%
CCOc1ccccc1CNS(=O)(=O)c1cc(-c2cc(C)no2)ccc1OC	.	.	.	.	.	.	/	/	/	/	/	/
Clc1ccc(/C=C/c2nc3ccccc3[nH]2)c(Cl)c1	-11	.	.	.	.	14	112	0.32	107%	76%	115	0.1
Cc1ccc(/C=C/C(=O)Nc2ccc(Oc3ccccc3)cc2)o1	.	.	.	.	.	.	/	/	/	/	/	/	KCNK9 inh conf=.;Kir2-1 spec=.;HEK293 Tl ctr=.
CC(Oc1cccc(Cl)c1)C(=O)Nc1cc(S(=O)(=O)N2CCCCC2)ccc1N1CCOCC1 (centres undefined)	.	.	.	.	.	9	69	.	94%	95%	/	/
COc1ccccc1NC(=O)c1cnc(SC)nc1	.	.	.	.	.	.	/	/	/	/	/	/
CCOC(=O)c1c(NC(=O)CSc2nnc(-c3c[nH]c4ccccc34)n2CCOC)sc2c1CCCCC2	.	.	.	.	.	.	/	/	/	/	/	/
COc1cccc(NC(=O)Nc2ccc3c(c2)N(C)C(=O)CS3)c1	-11	.	.	.	.	6	114	0.36	114%	+	119	.
CC(=O)c1sc2nc(-c3cccs3)cc(C(F)(F)F)c2c1N	.	.	.	.	-9.14	7	104.0	0.29	.	153.5%	/	/	KCNK9 inh conf=41.5%;Kir2-1 spec=30.0%;HEK293 Tl ctr=65.5%
CC(Sc1nnc(-c2ccccc2F)n1C)C(=O)NC1CCCCC1 (centres undefined)	.	/	/	/	/	/	/	/	/	/	/	/
CCOC(=O)c1cc2c(ccn2C)n1Cc1ccc(Cl)cc1	-9.7	.	.	.	-11	6	110	0.37	68%	116%	136	0.13	KCNK9 inh conf=42%;Kir2-1 spec=.;HEK293 Tl ctr=37%
CC(=O)c1c(C)[nH]c(C(=O)Nc2cccc(S(=O)(=O)N(C)c3ccccc3)c2)c1C	-11	.	.	.	-8.6	16	128	0.35	143%	184%	133	0.12	KCNK9 inh conf=.;Kir2-1 spec=.;HEK293 Tl ctr=36%
CCS(=O)(=O)C1=NN2C(=N)/C(=C\c3ccc(OCCOc4cccc(OC)c4)c(OC)c3)C(=O)N=C2S1	.	.	.	.	.	.	/	/	/	/	/	/	KCNK9 inh conf=.;Kir2-1 spec=.;HEK293 Tl ctr=.
O=C(CSc1nc2ccccc2nc1N1CCCCC1)Nc1ccc(F)cc1	-9.8	.	.	.	-6.9	13	108	.	97%	158%	137	0.12	KCNQ1 ephys val=.
CC1(c2cccc(Br)c2)NC(=O)N(CC(=O)Nc2ccc3c(c2)OCO3)C1=O (centres undefined)	.	/	/	/	/	/	/	/	/	/	/	/
O=C(c1cc(-c2ccc(Cl)cc2)n(-c2cc(Cl)ccc2Cl)n1)N1CCOCC1	.	.	.	.	.	7	61.5	.	81.3%	86.0%	/	/
COc1ccc2[nH]c3c(N4CCc5ccccc5C4)ncnc3c2c1	-8.7	.	.	.	.	11	143	0.25	115%	+	130	0.12
Cc1ccn2cc(-c3cccc(NC(=O)c4cccs4)c3)nc2c1	-11	.	.	.	.	8	58	.	.	82%	96	.
CNc1nc(SCc2ccc(C)cc2)nc2c1CCCC2	-11	.	.	.	.	10	130	.	101%	102%	134	0.15	KCNQ1 ephys val=.
N#CC1=C(N)Oc2cc(O)c(Cl)cc2C1c1cccnc1 (centres undefined)	.	.	.	.	.	.	/	/	/	/	/	/
O=C(O)CCCC(=O)Nc1ccccc1SCCS(=O)(=O)c1ccc(Cl)cc1	.	.	.	.	.	.	/	/	/	/	/	/
CCCOC(=O)C(C)n1c(-c2ccccc2)nc2ccccc2c1=O (centres undefined)	.	.	.	.	-10.6	7	.	.	.	57.5%	/	/	KCNK9 inh conf=51.0%;Kir2-1 spec=.;HEK293 Tl ctr=35.5%
Cc1cccc(/C=C/c2onc(C)c2S(=O)(=O)N2CCC(C(=O)N3CCC(C)CC3)CC2)c1	.	.	.	.	.	6	51.5	.	.	56.5%	/	/	KCNK9 inh conf=.;Kir2-1 spec=.;HEK293 Tl ctr=.
SMILES	KCNK3 inh	Kir21 block	KCNQ1 pot	hERG rescue	KCNK9 inh	KCNQ1 block	KCNQ1 inh valid	CHO Tl flux	KCNQ2 spec	KCNQ1 KCNE1 spec	KCNK3 inh conf	KCNK3 noninduced	others
CC(=O)c1ccc2c(c1)C1C=CCC1C(c1cc3c(cc1Br)OCO3)N2 (centres undefined)	.	.	.	.	-8.66	8	139.5	.	99.3%	145.0%	/	/	KCNQ1 ephys val=.;KCNK9 inh conf=50.0%;Kir2-1 spec=.;HEK293 Tl ctr=37.0%
Cc1ccc(S(=O)(=O)N2CCC(=O)N(C(CO)Cc3ccccc3)CC2)cc1 (centres undefined)	.	.	.	.	.	.	/	/	/	/	/	/
Cc1ccc(NC(=O)c2cc(-c3cccs3)nc3ccccc23)nc1	-11	.	.	.	.	6	88	0.37	121%	196%	111	0.14
Cc1ccc(C)c(NC(=O)c2ccccc2NS(=O)(=O)c2cc([N+](=O)[O-])ccc2C)c1	.	.	.	.	.	.	/	/	/	/	/	/
Cc1ccc(CN(C)c2nc(-c3cccnc3)nc3ccccc23)o1	.	.	.	.	.	.	/	/	/	/	/	/
Cc1cc(C)c2nc(NNC(=O)c3ccc(S(=O)(=O)N4CC(C)CC(C)C4)cc3)sc2c1 (centres undefined)	.	.	.	.	.	.	/	/	/	/	/	/	KCNK9 inh conf=.;Kir2-1 spec=.;HEK293 Tl ctr=.

Bioassay records from PubChem BioAssay.
